Source: paper PMC8643159 (Drug Design, Development and Therapy, 2021)
Read-outs that look alike come from different tables or passages of the source. Blank lines part the entries; values can stand above or below the compound they belong to.

How the values were obtained:
CYP2C8 = conditions: cited from earlier work
CYP3A4 = conditions: cited from earlier work
[1] = format: in vivo; conditions: beagle dogs
[2] = Stability of ripretinib in beagle dog plasma under four conditions; format: in vitro ADME; conditions: room temperature, autosampler, freeze-thaw, frozen storage; 2.5, 100, 750 ng/mL
How it was run: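 Dog plasma spiked with test compound at 2.5, 100 and 750 ng/mL, six replicates per level. Stability checked at room temperature, in frozen storage, through freeze-thaw, and as processed extracts in the autosampler. Samples taken with avapritinib IS through 1 mol/L NaOH and ethyl acetate extraction, dried under nitrogen, reconstituted in mobile phase; quantified by UPLC-MS/MS (C18, 0.1% formic acid/acetonitrile gradient).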

[3] = cited from earlier work
[4] = combined with itraconazole vs ripretinib alone
[5] = combined with voriconazole vs ripretinib alone
[6] = oral administration of 150 mg of ripretinib
[7] = single dose of ripretinib 150 mg, patients

SMILES: CCn1c(=O)c(-c2cc(NC(=O)Nc3ccccc3)c(F)cc2Br)cc2cnc(N)cc21 [DP-5439]
inhibition of CYP2C8 (CYP2C8): could inhibit

SMILES: CCC(C)n1ncn(-c2ccc(N3CCN(c4ccc(OCC5COC(Cn6cncn6)(c6ccc(Cl)cc6Cl)O5)cc4)CC3)cc2)c1=O (centres unmarked) [Itraconazole]
inhibition of CYP3A4 (CYP3A4): strong inhibitor

increase of AUC0→t of ripretinib [1, 4]: 36.35%
increase of Cmax of ripretinib [1, 4]: 38.35%
increase of AUC0→t of ripretinib [1, 5]: 25.52%
increase of Cmax of ripretinib [1, 5]: 27.44%
stability in plasma under four conditions [2]: good stability
SMILES: CCn1c(=O)c(-c2cc(NC(=O)Nc3ccccc3)c(F)cc2Br)cc2cnc(NC)cc21 [Ripretinib]
median time to reach Cmax [3, 6]: 4 h
time to reach a steady state [3, 6]: 14 days
mean AUC0-12h [3, 7]: 3773 ng·h/mL
mean AUC0-24h [3, 7]: 6634 ng·h/mL
mean Cmax [3, 7]: 502 ng/mL
inhibition of CYP2C8 (CYP2C8): could inhibit

SMILES: C[C@@H](c1ncncc1F)[C@](O)(Cn1cncn1)c1ccc(F)cc1F [voriconazole]
inhibition of CYP3A4 (CYP3A4): moderate inhibitor
